Compounds with a hit are over-represented: about 3.7% of the library has one in this group of screens.
TAAR1 antagonist: antagonists of human TAAR1; CHO RD-HGA16 TAAR1, Fluo-8 calcium fluorescence, antagonist; inhibition, % at 3 µM; AID 624466; 360,000 compounds, 1.5% hits; Q96RJ0;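 active means inhibition above a per-plate cutoff, the mean inhibition of test compounds on that plate plus 3 SD, cut at about 49% in these data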
Target sequence (Q96RJ0 whole entry, looked up): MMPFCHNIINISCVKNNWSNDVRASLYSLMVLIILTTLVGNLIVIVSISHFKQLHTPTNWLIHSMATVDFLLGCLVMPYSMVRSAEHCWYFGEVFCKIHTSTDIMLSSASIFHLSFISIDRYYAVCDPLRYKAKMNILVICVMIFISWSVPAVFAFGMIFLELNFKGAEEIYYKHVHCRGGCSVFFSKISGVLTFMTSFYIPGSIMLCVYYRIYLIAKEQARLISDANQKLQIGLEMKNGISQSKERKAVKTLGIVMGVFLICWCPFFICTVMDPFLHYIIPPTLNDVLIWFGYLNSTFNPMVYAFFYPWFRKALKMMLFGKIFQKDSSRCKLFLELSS
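test system = CHO RD-HGA16 cells bearing hTAAR1 | replication = singlicate | controls = DMSO-only wells and EC80 β-PEA-stimulated wells | reagent = EC80 β-phenethylamine stimulus | read-out basis = percent inhibition of PEA-evoked calcium signal, max/basal emission ratio | schedule = seeding 17-24 h prior, 75-min 37 °C, 30-min RT dye loading | signal = kinetic Fluo-8 calcium fluorescence measurement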
HCV core dimer: HCV core protein dimerization inhibition; TR-FRET GST/Flag-core106 dimerization, 1536-well; inhibition, % at 5 µM; 300,000 compounds, 0.33% hits;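 active means inhibition above the mean of all tested compounds plus 3 SD, set per screening campaign, cut at about 45% in these data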
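Assay system: Tagged HCV core106 pair (GST and Flag) | Buffer or medium: KF-containing HEPES buffer, pH 7.45, DTT, CHAPS, BSA | Also added: Eu donor and XL665 acceptor anti-tag antibodies | Dosing: One concentration, 5 µM, in 0.5% DMSO | Timing: 4 h at 22.5 °C | Technique: TR-FRET 671 and 617 nm emission | Repeats: Singlicate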
rCAG binder: binds r(CAG) RNA repeats. r(CAG) RNA repeat, TO-PRO-1 dye displacement fluorescence. inhibition, % at 3 µM. 370,000 compounds, 1.3% hits;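 active means inhibition above the plate cutoff, the mean of all test compounds on that plate plus 3 SD, cut at about 35% in these data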;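 further: higher means more dye released from RNA so lower well fluorescence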
NS3 helicase inh: blocks Hepatitis C virus NS3 helicase unwinding. NS3 helicase DNA unwinding, Cy5 molecular beacon fluorescence. inhibition, % at 10.9 µM. 290,000 compounds, 0.56% hits;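 active means inhibition above the mean of all tested compounds plus 3 SD, set per campaign, cut at about 35% in these data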
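System: NS3 helicase fragment of HCV / Schedule: 1 h at 25 °C / Control set: DMSO alone as 0% and 110 µM thioflavine S as 100% / Reagent: Cy5/quencher beacon DNA duplex and ATP to start / Technique: Cy5 fluorescence / Replication: singlicate / Evaluation: % inhibition of end-to-start signal ratio versus controls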
TAAR1 agonist: human TAAR1 agonism; Q96RJ0; CHO RD-HGA16 TAAR1, Fluo-8 calcium fluorescence; vehicle wells 0%, saturating PEA agonist 100%; activation, % at 3 µM; 360,000 compounds, 0.99% hits; AID 624467;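 active means activation above the mean activation of all test compounds in the run plus 3 SD, cut at about 38% in these data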
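System: CHO-derived RD-HGA16 cells with stable Gα16 and human TAAR1. Times: 17-24 h plating, Fluo-8 75 min 37 °C, 30 min RT. Measured by: calcium-sensitive Fluo-8 signal, excitation 470-495, emission 515-575 nm. Read-out basis: % activation relative to PEA EC100 response. Control set: DMSO and PEA EC100. Repeats: no replicates (n 1).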
nonsel antag count: nonselective antagonist in TAAR1 antagonist counter-screen. 2,400 compounds, 77% hits. shares compounds with TAAR1 antagonist. counterscreen cell line, calcium fluorescence, antagonist mode. inhibition, % at 3 µM; in the data active means inhibition above about 22%;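 further: CHO-Ga16 host cells stimulated with ATP at an EC80 level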
TAAR1 antag conf: confirmation of human TAAR1 antagonists | shares compounds with TAAR1 antagonist | inhibition, % at 3 µM | TAAR1-expressing cells, fluorescence antagonist read-out | 2,400 compounds, 40% hits | AID 651785; in the data active means inhibition above about 49%;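 further: CHO-Ga16 host cells challenged with agonist PEA near its EC80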
Ga16 ag counter: nonselective Ga16 agonism, counter-screen; shares compounds with TAAR1 antagonist; Ga16-expressing cells, calcium fluorescence, agonist counterscreen; activation, % at 3 µM; AID 651953; 2,400 compounds, 18% hits; in the data active means activation above about 12%
TAAR1 ag count: counter-screen for human TAAR1 antagonists: TAAR1 agonists. shares compounds with TAAR1 antagonist. hTAAR1 cell line, fluorescence activation, agonist mode. activation, % at 3 µM. 2,400 compounds, 2% hits. AID 651955; in the data active means activation above about 37%;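 further: CHO cells stably expressing TAAR1 with calcium dye readout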
A number is an active result; i = inactive; nt = no result given.

SMILES	TAAR1 antagonist	HCV core dimer	rCAG binder	NS3 helicase inh	TAAR1 agonist	nonsel antag count	TAAR1 antag conf	Ga16 ag counter	TAAR1 ag count
Cc1ccc(CCNC(=O)C2CCCN(c3nc4ccccc4o3)C2)cc1 (configuration not stated)	49.5	i	i	i	i	23.4	i	i	i
Nc1nc2cc3c(cc2cc1C(=O)NCCc1c[nH]c2ccccc12)OCO3	52	nt	i	nt	i	45	i	13	i
Cc1ccc(C(C(=O)NCc2ccc(F)cc2)N(Cc2ccco2)C(=O)c2snc(C(N)=O)c2N)o1 (configuration not stated)	63.2	i	i	i	i	31.2	61.6	i	i
COc1ccc(CNC(=O)C(c2ccc(C)cc2)N(Cc2cccs2)C(=O)c2ccc3c(c2)OCCO3)cc1 (configuration not stated)	66.2	i	i	i	i	30.8	52.4	14.7	i
CCc1nc2ccccc2c(C(=O)OCCN2C(=O)c3ccccc3C2=O)c1C	66	i	i	i	i	26	i	i	i
CS(=O)(=O)C1=NSC2=NC(=O)/C(=C\c3ccc(OC(=O)c4ccco4)cc3)C(=N)N21	nt	i	nt	i	nt	nt	nt	nt	nt
CCOc1ccccc1NC(=O)CSc1nnc(SCc2ccccc2)s1	nt	nt	i	nt	nt	nt	nt	nt	nt
Cc1ccccc1C(C(=O)NCc1ccccc1)N(Cc1ccco1)C(=O)c1ccccn1 (configuration not stated)	50.0	i	i	i	i	27.3	i	i	i
CC(=O)c1cccc(OCC(=O)Nc2ccccc2N2CCOCC2)c1	51	nt	i	nt	i	i	i	i	i
COc1ccc(S(=O)(=O)c2cnc3ccc(OC)cc3c2N2CCC3(CC2)OCCO3)cc1	72	i	i	i	i	25	50	i	i
Cc1ccc(NC(=O)C(C)c2ccc(-c3ccccc3)c(F)c2)c(C)c1 (configuration not stated)	54.3	i	i	i	i	i	i	i	i
N/C(=N\c1nc2ccccc2o1)NC(=O)c1ccccc1NC(=O)c1ccccc1	65	i	i	i	i	33	i	i	i
Cc1ccc(C)c(N2CCN(C(=O)C34CC5CC(C3)CC(n3nnc(C)n3)(C5)C4)CC2)c1	59	i	i	i	i	35	i	i	i
COc1ccc2nc(NC(=O)C3CCN(S(=O)(=O)c4cccc5nsnc45)CC3)sc2c1	61.3	i	i	i	i	34.0	55.6	i	i
CC1(C(=O)N2CCC(Oc3cccnc3)CC2)CC1	nt	nt	i	nt	nt	nt	nt	nt	nt
O=C(Nc1nc(-c2ccccn2)cs1)C1COc2ccccc2O1 (configuration not stated)	105	i	i	i	i	22	i	i	i
O=C(CSc1nnc(Cc2cccs2)n1CCc1ccccc1)N1CCCc2ccccc21	56.6	i	i	i	i	22.1	57.6	i	i
COCc1cc(N2CCN(C(=O)OC(C)(C)C)C[C@@H]2C)ccc1N1CCN(Cc2ccccc2)[C@@H](C)C1	i	nt	i	nt	i	nt	nt	nt	nt
COc1ccc(C2=NOC(Cn3nc(C(=O)NCc4ccccc4OC)cc3-c3ccccc3)C2)cc1 (configuration not stated)	68.2	i	i	nt	i	32.6	52.8	i	i
O=C(Nc1ccc(Cl)cc1)N1CCc2ccccc2C1	i	i	i	i	i	nt	nt	nt	nt
O=C(Nc1ccncc1)c1cccc(F)c1	i	i	i	i	i	nt	nt	nt	nt
O=C1c2ccccc2-c2c1cccc2C(=O)N1CCN(C(=O)c2ccco2)CC1	i	i	i	i	i	nt	nt	nt	nt
Cc1onc(-c2ccccc2Cl)c1C(=O)Nc1cccc(-c2nc3ncccn3c2C)c1	107	i	i	i	i	i	i	i	i
O=C(COc1cccc2cccnc12)N/N=C/c1cccn1-c1ccc(F)cc1	53	i	i	i	i	25	i	i	i
O=C(NCc1ccc(F)cc1)c1cc(-c2ccncc2)nc2ccccc12	i	i	i	i	i	nt	nt	nt	nt
SMILES	TAAR1 antagonist	HCV core dimer	rCAG binder	NS3 helicase inh	TAAR1 agonist	nonsel antag count	TAAR1 antag conf	Ga16 ag counter	TAAR1 ag count
Cc1nc2ccc3nc(NC(=O)C4COc5ccccc5O4)sc3c2s1 (configuration not stated)	61	i	i	i	i	29	i	i	i
O=C(Nc1c(-c2ccc(C(F)(F)F)cc2)nc2ncccn12)c1ccccc1	nt	nt	i	nt	nt	nt	nt	nt	nt
COc1ccc(CNC(=O)C(c2cccs2)N(Cc2ccco2)C(=O)Cc2cccs2)cc1 (configuration not stated)	67.3	i	i	i	i	30.2	i	i	i
CCCCN(C)C(=O)C(Cc1ccccc1)NS(=O)(=O)c1ccc2c(c1)c(=O)n(C)c(=O)n2C (configuration not stated)	67	i	i	i	i	31	i	i	i
CN1CCN(c2ccc3c(c2)Oc2ccccc2CN(Cc2cn(Cc4ccc(C(F)(F)F)cc4)nn2)S3(=O)=O)CC1	nt	nt	i	nt	nt	nt	nt	nt	nt
O=C1c2ccccc2C(c2nnnn2Cc2ccccc2)N1CCc1ccccc1F (configuration not stated)	67.6	nt	i	nt	i	28.9	50.9	i	i
CCc1ccccc1NC(=O)CSc1ccsc1[N+](=O)[O-]	i	i	i	i	i	nt	nt	nt	nt
O=C(Nc1ccc(-c2nnc(-c3ccco3)o2)cc1)C(c1ccccc1)c1ccccc1	74	i	i	i	i	32	i	i	i
CCCCN(C)c1nc(C)nc2c1nnn2Cc1ccccc1	nt	nt	i	nt	nt	nt	nt	nt	nt
Cc1ccc2nc(-c3ccc(CN4CCC(c5nc6ccccc6[nH]5)CC4)cc3)c(-c3ccccc3)nc2c1	73	nt	i	nt	i	46	60	15	i
COc1cccc(C=NNc2nc3ccccc3s2)c1OC	i	nt	i	nt	i	nt	nt	nt	nt
O=S1(=O)c2c(NCc3ccco3)cccc2Oc2ccccc2CN1Cc1cn(Cc2ccc(Cl)cc2)nn1	nt	nt	i	nt	nt	nt	nt	nt	nt
CCN(CC)c1ncnc2c1cnn2Cc1ccc(Cl)cc1	54	i	i	i	i	27	i	i	i
COc1cccc(COC(=O)C2CCN(S(=O)(=O)c3ccc(C)cc3)CC2)c1OC	i	i	i	nt	i	nt	nt	nt	nt

Screening data (PubChem BioAssay)
